APP transl inh = inhibitors of APP translation via 5'UTR reporter, primary screen, APP 5'UTR luciferase, SH-SY5Y cells. inhibition, % at 2 µM. 0.82% of 190,000 active. SH-SY5Y APP 5'UTR-luciferase reporter, luminescence;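 active = inhibition above a set limit, derived from the sample mean plus 3 SD, cut at about 45% in these data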
FLuc inhib CS = firefly luciferase enzyme inhibitors, primary screen, artefact control for luciferase-based inhibitor screens, biochemical, luminescence, ATPLite. inhibition, % at 10 µM. Luciferin 4-monooxygenase (Photinus pyralis), P08659. 10 min. AID 1006, 2008. 1.5% of 200,000 active;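 active = inhibition above about 50% when tested at 10 µM, limit read from the data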
Target sequence (P08659 whole entry, looked up): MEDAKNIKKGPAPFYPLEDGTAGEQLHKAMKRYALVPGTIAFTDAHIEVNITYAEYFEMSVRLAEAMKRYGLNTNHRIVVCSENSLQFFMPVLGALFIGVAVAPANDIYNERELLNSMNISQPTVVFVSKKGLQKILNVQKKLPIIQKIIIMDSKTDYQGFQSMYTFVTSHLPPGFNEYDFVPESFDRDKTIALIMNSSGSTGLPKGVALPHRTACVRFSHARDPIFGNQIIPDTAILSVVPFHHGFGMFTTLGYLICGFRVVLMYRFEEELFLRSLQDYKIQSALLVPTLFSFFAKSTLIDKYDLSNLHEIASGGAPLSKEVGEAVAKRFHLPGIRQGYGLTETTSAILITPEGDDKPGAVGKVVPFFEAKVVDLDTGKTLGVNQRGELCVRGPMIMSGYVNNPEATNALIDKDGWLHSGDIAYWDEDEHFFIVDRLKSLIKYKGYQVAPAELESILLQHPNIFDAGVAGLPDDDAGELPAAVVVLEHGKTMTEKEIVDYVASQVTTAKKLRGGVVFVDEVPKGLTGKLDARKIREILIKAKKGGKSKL
NF-kB expr up = activators of NF-kB expression in neurons, primary screen, cell-based, HTS | human neuronal cells, NF-kB reporter expression; stronger effect = higher value | fold change at 12.5 µM | 1.6% of 190,000 active | AID 1239, 2008; in the data active = fold change above about 3.3
FLuc act counter = FLuc activators, initial screening, artefact control for FLuc-dependent activation tests, biochemical, ATPlite luminescence; Luciferin 4-monooxygenase (Photinus pyralis), P08659; ATPlite luciferase biochemical, 10 min; 0 = ATP-free wells, 1 = DMSO control; activation factor at 10 µM; 200,000 tested, under 10 active; AID 1027, 2008;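 active = luciferase activation factor, scaled between plate controls, of at least 2 with compound at 10 µM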
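Material: Luciferase/luciferin reagent mix; Doses: test compounds dosed from 2 mM stocks in 100% DMSO; Schedule: 10 min incubation after luciferase reagent addition, room temperature; Measured by: luminescence from luciferase reaction; Read-out: luminescence gain marking luciferase activators.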
STAT1 activator = STAT1 signaling activators, primary screen, cell-based, HTS, luciferase reporter | NIH 3T3 STAT1-luciferase reporter, IFN-gamma, luminescence; 100% = IFN-gamma alone, no compound | activation (% of control), % at 5.5 µM | 2.6% of 200,000 active;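 active = activation above the screen-wide mean activation plus 3 SD, cut at about 130% in these data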;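 also: raw ratio to IFN-gamma control signal so 100% means no change and 0% no light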
APP 5'UTR act = activators of APP 5'UTR luciferase reporter, primary screen, SH-SY5Y cells; SH-SY5Y APP 5'UTR luciferase reporter, luminescence; zero percent = DMSO vehicle wells; activation, % at 2 µM; 1% of 190,000 active;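 active = activation above a set limit, based on mean plus 3 SD of controls, cut at about 140% in these data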
* marks the source's active call; other numbers are inactive results. Rows were chosen to be rich in hits. Some 4.8% of all compounds tested hit in one or more screens of this group.

Results for CCNC1=C(Cl)C(=O)c2ccccc2C1=O ?
APP transl inh: -4; FLuc inhib CS: -1; NF-kB expr up: 0.43; FLuc act counter: 1; STAT1 activator: 105; APP 5'UTR act: 4

What do the screens show for `O=C(CCC1CCCC1)Nc1ccc(OCC(=O)N2CCOCC2)cc1`?
APP transl inh: -36; FLuc inhib CS: 73*; NF-kB expr up: 1.3; FLuc act counter: 0.3; STAT1 activator: 104; APP 5'UTR act: 36

How did CCOc1ccc(NC(=O)c2ccccc2OCC(=O)c2ccccc2)cc1 do in these assays?
APP transl inh: -7; FLuc inhib CS: 61*; NF-kB expr up: 0.45; FLuc act counter: 0.4; STAT1 activator: 106; APP 5'UTR act: 7

How did CCOc1ccc(N2C(=O)c3ccccc3C2=O)cc1 do in these assays?
APP transl inh: 3; FLuc inhib CS: 0; NF-kB expr up: 1.4; FLuc act counter: 1; STAT1 activator: 117; APP 5'UTR act: -3

What do the screens show for `CC1=C(C(=O)N2CCOCC2)C(c2cc(C)ccc2C)NC(=S)N1` (stereo not given)?
APP transl inh: 8; FLuc inhib CS: -7; NF-kB expr up: 0.97; FLuc act counter: 1.1; STAT1 activator: 99; APP 5'UTR act: -8

What do the screens show for `CN(C)c1ccc(NC(=O)C(=O)NCCOc2ccccc2)cc1`?
APP transl inh: 16; FLuc inhib CS: -6; NF-kB expr up: 1.3; FLuc act counter: 1.1; STAT1 activator: 111; APP 5'UTR act: -16

How did CC(=O)Nc1ccc2nc(-c3ccc(Br)o3)[nH]c2c1 do in these assays?
APP transl inh: -72; FLuc inhib CS: 34; NF-kB expr up: 1.5; FLuc act counter: 0.7; STAT1 activator: 133*; APP 5'UTR act: 72

What do the screens show for `O=C(NNC(=S)Nc1ccccc1)c1ccc2ncccc2c1`?
APP transl inh: -16; FLuc inhib CS: 19; NF-kB expr up: 1.6; FLuc act counter: 0.8; STAT1 activator: 122; APP 5'UTR act: 16

What do the screens show for `CCOc1ccc(NC(=O)C2CSC(c3ccncc3)=N2)cc1` (stereo not given)?
APP transl inh: 46*; FLuc inhib CS: 7; NF-kB expr up: 1.4; FLuc act counter: 0.9; STAT1 activator: 97; APP 5'UTR act: -46

Results for COc1ccc2sc3ccccc3c(=O)c2c1 ?
APP transl inh: -42; FLuc inhib CS: 24; NF-kB expr up: 2.4; FLuc act counter: 0.8; STAT1 activator: 132*; APP 5'UTR act: 42

What do the screens show for `CC(=NC1CC1)c1c(-c2ccccc2)[nH]n(-c2nc3ccccc3s2)c1=O`?
APP transl inh: -6; FLuc inhib CS: -2; NF-kB expr up: 0.89; FLuc act counter: 1; STAT1 activator: 114; APP 5'UTR act: 6

What do the screens show for `CCCn1c(SCC(=O)N2CCCC(C)C2)nnc1-c1cccnc1` (stereo not given)?
APP transl inh: 2; FLuc inhib CS: -3; NF-kB expr up: 1.1; FLuc act counter: 1; STAT1 activator: 103; APP 5'UTR act: -2

Results for C/C(=N\Nc1ccc([N+](=O)[O-])cc1[N+](=O)[O-])C(C)C(C)C (stereo not given) ?
APP transl inh: 1; FLuc inhib CS: -3; FLuc act counter: 1; STAT1 activator: 87; APP 5'UTR act: -1

Results for COc1ccc(-c2nn(-c3ccccc3)cc2CO)cc1OC ?
APP transl inh: -17; FLuc inhib CS: 4; NF-kB expr up: 0.94; FLuc act counter: 1; STAT1 activator: 98; APP 5'UTR act: 17

How did CC(C)NCC(O)Cn1c2c(c3ccccc31)CCc1c-2cnn1-c1ccccc1 (stereo not given) do in these assays?
APP transl inh: 87*; FLuc inhib CS: -5; NF-kB expr up: 2.1; FLuc act counter: 1; STAT1 activator: 95; APP 5'UTR act: -87

What do the screens show for `CCCc1ccc(-c2ccc(/C=C/C(=O)O)cc2)nc1`?
APP transl inh: 46*; FLuc inhib CS: 86*; NF-kB expr up: 3.1; FLuc act counter: 0.1; STAT1 activator: 122; APP 5'UTR act: -46

Results for O=C1CC(Cc2ccccc2)C(=O)N1Cc1ccco1 (stereo not given) ?
APP transl inh: -2; FLuc inhib CS: 87*; NF-kB expr up: 0.98; FLuc act counter: 0.1; STAT1 activator: 97; APP 5'UTR act: 2

What do the screens show for `Cc1ccc(-c2[nH]c(=S)[nH]c(=O)c2C#N)cc1`?
APP transl inh: 6; FLuc inhib CS: -7; FLuc act counter: 1.1; STAT1 activator: 93; APP 5'UTR act: -6

What do the screens show for `COc1cccc(C=Nc2cccc3c(=O)[nH][nH]c(=O)c23)c1O`?
APP transl inh: -12; FLuc inhib CS: 80*; NF-kB expr up: 1.5; FLuc act counter: 0.2; STAT1 activator: 107; APP 5'UTR act: 12

What do the screens show for `CN(C)c1ccc(C(=O)c2ccc(N(C)C)c3ccccc23)cc1`?
APP transl inh: 95*; FLuc inhib CS: -6; NF-kB expr up: 5.2*; FLuc act counter: 1.1; STAT1 activator: 139*; APP 5'UTR act: -95

Results for O=c1[nH]c(CNCc2cccnc2)nc2ccccc12 ?
APP transl inh: -9; FLuc inhib CS: -3; NF-kB expr up: 1; FLuc act counter: 1; STAT1 activator: 106; APP 5'UTR act: 9

What do the screens show for `Cc1ccc(C(=O)NCCc2csc(-c3cccnc3)n2)cc1`?
APP transl inh: -18; FLuc inhib CS: 68*; NF-kB expr up: 1.1; FLuc act counter: 0.3; STAT1 activator: 101; APP 5'UTR act: 18

Results for O=C(COC(=O)CC1CCCC1)Nc1cc2c(cc1Cl)C(=O)c1ccccc1C2=O ?
APP transl inh: -74; FLuc inhib CS: 1; NF-kB expr up: 2.5; FLuc act counter: 1; STAT1 activator: 129*; APP 5'UTR act: 75

Results for COc1ccc(-c2cc(=Nc3ccc(C)cc3)c3ccccc3o2)cc1 ?
APP transl inh: 5; FLuc inhib CS: -2; NF-kB expr up: 1.2; FLuc act counter: 1; STAT1 activator: 99; APP 5'UTR act: -5

Results for O=C(CN1N=C(c2ccc(Cl)cc2)CCC1=O)NCc1cccnc1 ?
APP transl inh: 2; FLuc inhib CS: -5; NF-kB expr up: 1.1; FLuc act counter: 1.1; STAT1 activator: 100; APP 5'UTR act: -2

What do the screens show for `N#Cc1nc(COc2ccc(F)cc2)oc1N1CCC(Cc2ccccc2)CC1`?
APP transl inh: 66*; FLuc inhib CS: 1; NF-kB expr up: 1.1; FLuc act counter: 1; STAT1 activator: 92; APP 5'UTR act: -66

What do the screens show for `Nc1nnc(SCC(=O)OCC(=O)c2ccccc2Br)s1`?
APP transl inh: 1; FLuc inhib CS: -3; NF-kB expr up: 1.1; FLuc act counter: 1; STAT1 activator: 96; APP 5'UTR act: -1

Screens deposited in PubChem BioAssay by several laboratories.
